The target of series [1] is T1, Peroxisome proliferator-activated receptor delta (Homo sapiens) (UniProt Q03181).
T1 sequence (whole entry): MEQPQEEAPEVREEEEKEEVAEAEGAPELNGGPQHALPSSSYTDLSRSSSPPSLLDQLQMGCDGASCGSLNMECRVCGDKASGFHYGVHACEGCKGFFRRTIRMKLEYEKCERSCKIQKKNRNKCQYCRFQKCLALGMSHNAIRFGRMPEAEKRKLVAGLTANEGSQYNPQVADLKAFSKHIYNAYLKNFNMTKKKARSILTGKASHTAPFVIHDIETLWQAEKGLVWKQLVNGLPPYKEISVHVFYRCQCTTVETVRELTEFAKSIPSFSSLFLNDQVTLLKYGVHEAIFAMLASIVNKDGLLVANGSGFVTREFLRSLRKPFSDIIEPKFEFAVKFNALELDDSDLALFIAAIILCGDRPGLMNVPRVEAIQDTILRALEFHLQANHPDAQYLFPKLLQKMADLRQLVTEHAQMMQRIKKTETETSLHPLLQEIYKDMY
In words: Transactivation of GAL4-DBD fused human PPARdelta LBD (165 to 441 residues) expressed in African green monkey CV1 cells after 18 to 24 hrs by luciferase reporter gene assay. The format is cell-based. For orientation: A reporter such as luciferase makes a cellular process visible.

For series [2], the species on record is Homo sapiens. Put plainly: Selectivity ratio of IC50 for recombinant human His-tagged KGA S384A mutant expressed in Escherichia coli BL21(DE3)pLysS to IC50 for human His-tagged KGA (L123 to L669 residues) expressed in Escherichia coli BL21(DE3)pLysS.
The nature of series [3]: Inhibition of recombinant human His-tagged KGA R387L mutant expressed in Escherichia coli BL21(DE3)pLysS using glutamine substrate preincubated for 10 mins followed by substrate addition measured after 60 mins.
The species entered for series [4] is Homo sapiens. Put plainly: Selectivity ratio of IC50 for recombinant human His-tagged KGA R387A mutant expressed in Escherichia coli BL21(DE3)pLysS to IC50 for human His-tagged KGA (L123 to L669 residues) expressed in Escherichia coli BL21(DE3)pLysS.
Series [5] is filed under the species Homo sapiens. Put plainly: Selectivity ratio of IC50 for recombinant human His-tagged KGA R387L mutant expressed in Escherichia coli BL21(DE3)pLysS to IC50 for human His-tagged KGA (L123 to L669 residues) expressed in Escherichia coli BL21(DE3)pLysS.
Series [6] in a line: Inhibition of recombinant human His-tagged KGA S384A mutant expressed in Escherichia coli BL21(DE3)pLysS using glutamine substrate preincubated for 10 mins followed by substrate addition measured after 60 mins.
Series [7] addresses T2, Peroxisome proliferator-activated receptor alpha (Homo sapiens) (UniProt Q07869).
T2 sequence (whole entry): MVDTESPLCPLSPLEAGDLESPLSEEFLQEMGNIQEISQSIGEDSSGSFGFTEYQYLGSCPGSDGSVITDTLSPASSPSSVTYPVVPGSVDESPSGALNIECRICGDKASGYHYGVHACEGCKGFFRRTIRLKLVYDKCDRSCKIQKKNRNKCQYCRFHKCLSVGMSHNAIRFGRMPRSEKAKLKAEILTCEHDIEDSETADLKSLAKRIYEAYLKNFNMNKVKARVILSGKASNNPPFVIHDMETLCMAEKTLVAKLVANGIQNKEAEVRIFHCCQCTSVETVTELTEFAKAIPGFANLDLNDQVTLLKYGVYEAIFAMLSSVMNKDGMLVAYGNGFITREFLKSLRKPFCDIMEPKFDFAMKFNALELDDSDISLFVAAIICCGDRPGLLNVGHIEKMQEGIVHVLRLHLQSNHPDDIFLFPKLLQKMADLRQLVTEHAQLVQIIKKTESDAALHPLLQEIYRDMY
Put plainly: Transactivation of GAL4-DBD fused human PPARalpha LBD (193 to 469 residues) expressed in African green monkey CV1 cells after 18 to 24 hrs by luciferase reporter gene assay. Format: cell-based.

Series [8] can be described thus: Inhibition of recombinant human His-tagged KGA R387A mutant expressed in Escherichia coli BL21(DE3)pLysS using glutamine substrate preincubated for 10 mins followed by substrate addition measured after 60 mins.
For series [9], the species on record is Homo sapiens. In words: Selectivity ratio of IC50 for recombinant human His-tagged KGA K507A mutant expressed in Escherichia coli BL21(DE3)pLysS to IC50 for human His-tagged KGA (L123 to L669 residues) expressed in Escherichia coli BL21(DE3)pLysS.
For series [10], the target named is T3, Peroxisome proliferator-activated receptor gamma (Homo sapiens) (UniProt P37231).
T3 sequence (whole entry): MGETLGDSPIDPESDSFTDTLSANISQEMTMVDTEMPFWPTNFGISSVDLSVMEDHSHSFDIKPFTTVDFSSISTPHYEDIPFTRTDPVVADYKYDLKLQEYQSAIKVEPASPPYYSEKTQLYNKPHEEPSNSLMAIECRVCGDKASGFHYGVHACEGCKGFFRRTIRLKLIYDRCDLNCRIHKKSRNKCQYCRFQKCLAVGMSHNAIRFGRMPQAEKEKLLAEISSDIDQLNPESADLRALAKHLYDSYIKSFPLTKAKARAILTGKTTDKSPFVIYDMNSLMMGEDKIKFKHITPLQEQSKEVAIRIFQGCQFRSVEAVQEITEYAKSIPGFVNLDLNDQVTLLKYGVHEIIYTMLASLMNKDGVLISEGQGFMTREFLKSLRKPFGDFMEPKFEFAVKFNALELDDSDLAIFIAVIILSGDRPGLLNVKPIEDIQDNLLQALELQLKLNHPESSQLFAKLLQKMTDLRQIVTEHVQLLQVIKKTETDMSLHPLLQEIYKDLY
Put plainly: Transactivation of GAL4-DBD fused human PPARgamma LBD (199 to 477 residues) expressed in African green monkey CV1 cells after 18 to 24 hrs by luciferase reporter gene assay. The format is cell-based.

The subject of series [11] is Mus musculus. Put plainly: Toxicity in BALB/CAnN.Cg-Foxn1nu/CrlNarl mouse xenografted with human Aspc-1 cells assessed as overt toxicity at 25 to 50 mg/kg, ip once daily administered for 5 days followed by 2 days without dosing for 43 days. As to conditions: in vivo. Format: organism-based, BALB/C. In general terms: In xenograft studies the graft and the host belong to different species.

For series [12], the system named is Mus musculus. Put plainly: Toxicity in BALB/CAnN.Cg-Foxn1nu/CrlNarl mouse xenografted with human Aspc-1 cells assessed as overt toxicity at 25 to 50 mg/kg, ip once daily administered for 5 days followed by 2 days without dosing for 68 days. As to conditions: in vivo. The format is organism-based, BALB/C.
For a further series, the system named is HCC1806. In words: Synergistic cytotoxicity against human HCC1806 cells assessed as reduction in cell viability at ED50 in presence of BPTES by MTS assay. The format is functional. In a few lines:
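HCC1806 breast carcinoma cells seeded at 3000 cells/well and co-treated with the inhibitor and BPTES; viability read by MTS. […] Three independent experiments.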

Series [13] can be described thus: Volume of distribution at steady state in Sprague-Dawley rat at 2 mg/kg, iv by HPLC-MS analysis. The conditions noted are these: in vivo, read-out: Vdss. The format is ADME, organism-based. The gist of the method:
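Male rats (330−380 g, 9−10 weeks old), quarantined 1 week, jugular-vein cannula implanted 1 day before dosing; n = 3. Single iv dose in DMA/PEG400 (20%/80%, v/v). Blood (100 μL) was drawn via cannula at 0, 2, 5, 15, 30 min and 1, 2, 4, 6, 8, 24 h and kept on ice. Plasma was analysed by HPLC−MS/MS. Vss came from noncompartmental analysis.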

pIC50: −log10 of the molar value. Calls of active or inactive are those of the source. No cut-off for these calls is given here.

In general, pIC50 refers to −log10 of the IC50, conventionally taken in molar units.

For the molecule `Cc1cc(/C=C2\SC(=O)NC2=O)c(C)n1-c1ccc(-c2ccc(/C=C3\SC(=O)NC3=O)c(Cl)c2)cc1`, the result in series [1], in [7] and in [10] was inactive. In addition, the Ratio IC50 was 1.5 in the series listed under Homo sapiens [2], 191 in the series listed under Homo sapiens [4], 13.5 in the series listed under Homo sapiens [5] and 4.7 in the series filed under Homo sapiens [9]. The pIC50 is 6.11 in [3], 7.06 in series [6] and 4.96 in series [8].
Regarding `Cc1cc(/C=C2\SC(=O)NC2=O)c(C)n1-c1ccc(-c2ccc(/C=C3\SC(=O)NC3=O)cc2)cc1`, the Ratio IC50 in the series filed under Homo sapiens [2] was 3.5; in the series filed under Homo sapiens [4], greater than 490; in the series listed under Homo sapiens [5], 12.5; in the series filed under Homo sapiens [9], 10.2. The pIC50 in [3] is 5.90; in series [6] it was 6.44; in series [8], less than 4.30. Also, the Activity entry with Mus musculus [11] is reported as “Non-Toxic”.
Consider `O=C1NC(=O)/C(=C/c2ccc(-c3ccc(-n4c(-c5cccs5)cc(/C=C5\SC(=O)NC5=O)c4-c4cccs4)cc3)cc2)S1`, for which the Activity entry in the series with Mus musculus [12] is recorded as “Non-Toxic”. The result in series [1], in series [7] and in series [10] was inactive. The CI in the series on HCC1806 is given as 0.13 - 0.14. Further, the Vd in [13] came to 0.1 L/kg.

The values above are taken from ChEMBL document CHEMBL4011632, “Design, Synthesis, and Evaluation of Thiazolidine-2,4-dione Derivatives as a Novel Class of Glutaminase Inhibitors” (J Med Chem, 2017).
